Measurements as given in ChEMBL document CHEMBL1156527, “Potent D-peptide inhibitors of HIV-1 entry” (Proc Natl Acad Sci U S A, 2007).
Activity calls are given as the source filed them. The rule behind the calls is not given here.

What was measured:
[1] = system: Human immunodeficiency virus 1; test: Antiviral activity against HIV1 JRFL in HOS-CD4-CCR5 cells at 100 uM by viral infectivity assay; type: functional, organism-based
Summary of the method: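 JRFL pseudovirions were tested in single-cycle infection of HOS-CD4-CCR5 cells with 8 μg/ml DEAE-Dextran and a medium change ≈24 h post-infection. Inhibition was scored at 100 μM. DMSO-dissolved samples were at 1% final DMSO, normalized to a 1% DMSO control.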

[2] = Binding affinity to HIV1 N-trimer gp41 mimic IZN36 by surface plasmon resonance analysis
[3] = system: Human immunodeficiency virus 1; test: Antiviral activity against HIV1 HXB2 in HOS-CD4-CXCR4 cells by viral infectivity assay; type: functional, organism-based; settings: Human immunodeficiency virus 1, HXB2
Summary of the method: (§1)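 Single-cycle pseudovirion entry assay. HXB2 pseudovirions were used on HOS-CD4-CXCR4 cells, and BaL or JRFL on HOS-CD4-CCR5 cells. 8 μg/ml DEAE-Dextran served as fusion enhancer, and medium was changed ≈24 h post-infection. DMSO-dissolved samples were run at 1% final DMSO against a 1% DMSO uninhibited control. IC50 comes from duplicate assays. Toxicity was checked microscopically and by luciferase with VSV-G pseudotyped virions, where a >10% loss meant toxicity.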

[4] = system: Human immunodeficiency virus 1; test: Antiviral activity against HIV1 BaL in HOS-CD4-CCR5 cells by viral infectivity assay; type: functional, organism-based; settings: Human immunodeficiency virus 1, BaL; summary of the method: as §1
[5] = system: Human immunodeficiency virus 1; test: Antiviral activity against HIV1 JRFL in HOS-CD4-CCR5 cells by viral infectivity assay; type: functional, organism-based; settings: Human immunodeficiency virus 1, JRFL; summary of the method: as §1
HOS = test: Cytotoxicity in VSV-G pseudotyped virion infected human HOS-CD4-CXCR4 cells assessed as luciferase level at 100 uM after 24 hrs; type: cell-based
Summary of the method: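 Single-cycle infection in HOS-CD4 target cells with VSV-G-pseudotyped luciferase virions in the presence of peptide, using 8 μg/ml DEAE-Dextran as fusion enhancer. Media were changed about 24 h after infection. DMSO-dissolved samples were run at 1% final DMSO against a 1% DMSO uninhibited control. A luciferase drop of more than 10% counted as cytotoxicity, alongside microscopic inspection at about 24 h.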

Structure (SMILES)	Activity [1]	Kd [2]	IC50 [3]	IC50 [4]	IC50 [5]	Activity (HOS)
CC(C)C[C@@H](NC(=O)[C@@H](Cc1c[nH]c2ccccc12)NC(=O)[C@@H](CCCNC(=N)N)NC(=O)[C@@H](Cc1c[nH]c2ccccc12)NC(=O)[C@@H](CCC(=O)O)NC(=O)[C@H]1CCCN1C(=O)[C@@H](CO)NC(=O)[C@@H](CCC(=O)O)NC(=O)[C@H](CS)NC(=O)[C@@H](C)NC(=O)CNC(=O)[C@@H](CCCCN)NC(=O)[C@H](N)CCCCN)C(=O)N[C@@H](CS)C(=O)N[C@H](C)C(=O)N[C@H](C)C(=O)O	inactive					
CC(C)C[C@@H](NC(=O)[C@@H](Cc1c[nH]c2ccccc12)NC(=O)[C@@H](CCCNC(=N)N)NC(=O)[C@@H](Cc1c[nH]c2ccccc12)NC(=O)[C@@H](CCC(=O)O)NC(=O)[C@H]1CCCN1C(=O)[C@@H](Cc1ccc(O)cc1)NC(=O)[C@@H](CC(=O)O)NC(=O)[C@@H](CS)NC(=O)[C@@H](C)NC(=O)CNC(=O)[C@@H](CCCCN)NC(=O)[C@H](N)CCCCN)C(=O)N[C@H](CS)C(=O)N[C@H](C)C(=O)N[C@H](C)C(=O)O		170 nM	2600 nM			
CC(C)C[C@@H](NC(=O)[C@@H](Cc1c[nH]c2ccccc12)NC(=O)[C@@H](CCC(N)=O)NC(=O)[C@@H](Cc1c[nH]c2ccccc12)NC(=O)[C@@H](CCC(=O)O)NC(=O)[C@H]1CCCN1C(=O)[C@@H](Cc1ccc(O)cc1)NC(=O)[C@@H](CC(=O)O)NC(=O)[C@@H](CS)NC(=O)[C@@H](C)NC(=O)CNC(=O)[C@H](N)CCCCN)C(=O)N[C@H](CS)C(=O)N[C@H](C)C(=O)N[C@H](C)C(=O)O		80 nM	620 nM	2200 nM	24000 nM	
CC(C)C[C@@H](NC(=O)[C@@H](Cc1c[nH]c2ccccc12)NC(=O)[C@@H](CCCNC(=N)N)NC(=O)[C@@H](Cc1c[nH]c2ccccc12)NC(=O)[C@@H](CCC(=O)O)NC(=O)[C@H]1CCCN1C(=O)[C@@H](Cc1ccc(O)cc1)NC(=O)[C@@H](CC(=O)O)NC(=O)[C@@H](CS)NC(=O)[C@@H](C)NC(=O)CNC(=O)[C@H](N)CCCCN)C(=O)N[C@H](CS)C(=O)N[C@H](C)C(=O)N[C@H](C)C(=O)O		130 nM	1300 nM		66000 nM	
CC(C)C[C@@H](NC(=O)[C@@H](Cc1c[nH]c2ccccc12)NC(=O)[C@@H](CCC(N)=O)NC(=O)[C@@H](Cc1c[nH]c2ccccc12)NC(=O)[C@@H](CCC(=O)O)NC(=O)[C@@H](CCCCN)NC(=O)[C@@H](Cc1ccc(O)cc1)NC(=O)[C@@H](CC(=O)O)NC(=O)[C@@H](CS)NC(=O)[C@@H](C)NC(=O)CNC(=O)[C@H](N)CCCCN)C(=O)N[C@H](CS)C(=O)N[C@H](C)C(=O)N[C@H](C)C(=O)O		170 nM	1700 nM		110000 nM	
CC(C)C[C@@H](NC(=O)[C@@H](CC(C)C)NC(=O)[C@@H](CCC(=O)O)NC(=O)[C@@H](CS)NC(=O)[C@@H](C)NC(=O)CNC(=O)[C@@H](CCCCN)NC(=O)[C@H](N)CCCCN)C(=O)NCC(=O)N[C@H](Cc1c[nH]c2ccccc12)C(=O)N[C@H](CCC(=O)O)C(=O)N[C@H](Cc1c[nH]c2ccccc12)C(=O)N[C@H](C)C(=O)N[C@H](Cc1c[nH]c2ccccc12)C(=O)N[C@H](CC(C)C)C(=O)N[C@H](CS)C(=O)N[C@H](C)C(=O)N[C@H](C)C(=O)O		7000 nM	9500 nM	12000 nM	> 25000 nM	Toxic
CC(C)C[C@@H](NC(=O)[C@@H](Cc1c[nH]c2ccccc12)NC(=O)[C@@H](CCCNC(=N)N)NC(=O)[C@@H](Cc1c[nH]c2ccccc12)NC(=O)[C@@H](CCC(=O)O)NC(=O)[C@H]1CCCN1C(=O)[C@@H](CO)NC(=O)[C@@H](CCC(=O)O)NC(=O)[C@@H](CS)NC(=O)[C@@H](C)NC(=O)CNC(=O)[C@@H](CCCCN)NC(=O)[C@H](N)CCCCN)C(=O)N[C@H](CS)C(=O)N[C@H](C)C(=O)N[C@H](C)C(=O)O			2200 nM			
